Data from ChEMBL document CHEMBL1124265, “Effects of D-amino acid substitution on antagonist activities of angiotensin II analogues” (J Med Chem, 1988).
Residues, ends and D or L forms follow the SMILES beside them.

Tests used:
Oryctolagus cuniculus [1] = species on record: Oryctolagus cuniculus; assay: pA2 value was determined in the range of competitive inhibition in the in vitro rabbit aorta strip assay; g = partial agonist at 10 ng/mL; assay type: functional; conditions: filed as partial agonist
Oryctolagus cuniculus [2] = species on record: Oryctolagus cuniculus; assay: AII-like activity, expressed as percent relative to AII (angiotensin II) was measured in the in vitro rabbit aorta strip assay; g = partial agonist at 10 ng/mL; assay type: functional; conditions: filed as partial agonist
Rattus norvegicus [3] = species on record: Rattus norvegicus; assay: Dose required for the two fold increase in the dose of AII to produce the same elevation in blood pressure as in the control period.; assay type: functional
In short: (§1)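 Rat blood pressure assay in vivo, using 250-g rats. ID50 is the antagonist dose, in ng/rat per min, that requires a twofold increase in the AII dose to give the same blood pressure rise as in the control period.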

[4] = biological target: Angiotensin II receptor (Homo sapiens) (UniProt P30556+P50052); assay: In vitro angiotensin II-like activity, expressed as percent relative to angiotensin II, measured in the rabbit aorta strip assay; assay type: functional, tissue-based; conditions: Oryctolagus cuniculus
Rattus norvegicus [5] = assay: Dose required for the two fold increase in the dose of AII to produce the same elevation in blood pressure as in the control period.(in vivo); assay type: functional; in short: as §1
Rattus norvegicus [6] = assay: AII-like activity, expressed as percent relative to AII (angiotensin II) was measured in the in vivo rat blood pressure assay; assay type: functional
In short: (§2)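 Rat blood pressure assay in vivo. Residual agonist activity is expressed as percent activity relative to AII.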

Oryctolagus cuniculus [7] = species on record: Oryctolagus cuniculus; assay: AII-like activity, expressed as percent activity relative to AII (angiotensin II), measured in rabbit aorta strip assay
Oryctolagus cuniculus [8] = species on record: Oryctolagus cuniculus; assay: In vitro AII-like activity, expressed as percent activity relative to AII (angiotensin II), measured in rabbit aorta; assay type: functional
Rattus norvegicus [9] = assay: In vivo AII-like activity, expressed as percent activity relative to AII (angiotensin II), measured in rat blood pressure assay; assay type: functional; in short: as §2
Rattus norvegicus [10] = assay: In vivo AII-like activity, expressed as percent activity relative to AII (angiotensin II), measured in rat blood pressure assay; g = partial agonist at 10 ng/mL; assay type: functional, organism-based; conditions: filed as partial agonist; in short: as §2

Biological activity [4] | SMILES | ID50 (Rattus norvegicus [3]) | also measured
 | CC[C@H](C)[C@H](NC(=O)[C@H](Cc1ccc(O)cc1)NC(=O)[C@@H](NC(=O)[C@H](CCCN=C(N)N)NC(=O)CNC)C(C)C)C(=O)N[C@@H](Cc1c[nH]cn1)C(=O)N1CCC[C@H]1C(=O)N[C@@H](CCc1ccccc1)C(=O)O |  | pA2 (Oryctolagus cuniculus [1]): Partial agonist; Biological activity (Oryctolagus cuniculus [2]): Partial agonist
 | CC[C@H](C)[C@H](NC(=O)[C@H](Cc1ccc(O)cc1)NC(=O)[C@@H](NC(=O)[C@H](CCCNC(=N)N)NC(=O)CNC)C(C)C)C(=O)N[C@@H](Cc1c[nH]cn1)C(=O)N1CCC[C@H]1C(=O)N[C@H](Cc1ccccc1)C(N)=O | 12.5 ng min-1 rat-1 | 
-0% | CC[C@H](C)[C@H](NC(=O)[C@H](Cc1ccc(O)cc1)NC(=O)[C@@H](NC(=O)[C@H](CCCN=C(N)N)NC(=O)CNC)C(C)C)C(=O)N[C@@H](Cc1c[nH]cn1)C(=O)N1CCC[C@H]1C(=O)N[C@@H](C)C(=O)O | 15 ng min-1 rat-1 | 
 | CC[C@H](C)[C@H](NC(=O)[C@H](Cc1ccc(O)cc1)NC(=O)[C@@H](NC(=O)[C@@H](CCCNC(=N)N)NC(=O)CNC)C(C)C)C(=O)N[C@@H](Cc1c[nH]cn1)C(=O)N1CCC[C@@H]1C(=O)NC(Cc1c[nH]c2ccccc12)C(=O)O (stereo in doubt) | 10 ng min-1 rat-1 | 
-0% | CC[C@H](C)[C@H](NC(=O)[C@@H]1CCCN1C(=O)[C@@H](Cc1c[nH]cn1)NC(=O)[C@@H](NC(=O)[C@H](Cc1ccc(O)cc1)NC(=O)[C@@H](NC(=O)[C@H](CCCN=C(N)N)NC(=O)CNC)C(C)C)[C@@H](C)CC)C(=O)O |  | ID50 (Rattus norvegicus [5]): >1000 ng min-1 rat-1; Biological activity (Rattus norvegicus [6]): 0%
 | CC[C@H](C)[C@H](NC(=O)[C@H]1CCCN1C(=O)[C@H](Cc1c[nH]cn1)NC(=O)[C@@H](NC(=O)[C@H](Cc1ccc(O)cc1)NC(=O)[C@@H](NC(=O)[C@H](CCCNC(=N)N)NC(=O)[C@@H](N)CC(=O)O)C(C)C)[C@@H](C)CC)C(=O)O |  | Biological activity (Oryctolagus cuniculus [7]): 0.1%
 | CC[C@H](C)[C@H](NC(=O)[C@H](Cc1ccc(O)cc1)NC(=O)[C@@H](NC(=O)[C@H](CCCN=C(N)N)NC(=O)CNC)C(C)C)C(=O)N[C@@H](Cc1c[nH]cn1)C(=O)N1CCC[C@H]1C(=O)N[C@H](Cc1ccccc1)C(=O)O | 12.5 ng min-1 rat-1 | Biological activity (Oryctolagus cuniculus [8]): 0%
100% | CC[C@H](C)[C@H](NC(=O)[C@H](Cc1ccc(O)cc1)NC(=O)[C@@H](NC(=O)[C@H](CCCN=C(N)N)NC(=O)[C@@H](N)CC(=O)O)C(C)C)C(=O)N[C@@H](Cc1c[nH]cn1)C(=O)N1CCC[C@H]1C(=O)N[C@@H](Cc1ccc(O)cc1)C(=O)O (H-DRVYIHPY-OH) |  | Biological activity (Rattus norvegicus [9]): 83%
-0% | CC[C@H](C)[C@H](NC(=O)[C@H](Cc1ccccc1)NC(=O)[C@@H](NC(=O)[C@H](CCCN=C(N)N)NC(=O)CNC)C(C)C)C(=O)N[C@@H](Cc1c[nH]cn1)C(=O)N1CCC[C@H]1C(=O)N[C@H](Cc1ccc(O)cc1)C(=O)O | 25 ng min-1 rat-1 | 
-0% | CC[C@H](C)[C@H](NC(=O)[C@@H]1CCCN1C(=O)[C@H](Cc1c[nH]cn1)NC(=O)[C@@H](NC(=O)[C@H](Cc1ccc(O)cc1)NC(=O)[C@@H](NC(=O)[C@@H](CCCN=C(N)N)NC(=O)CNC)C(C)C)[C@@H](C)CC)C(=O)O |  | ID50 (Rattus norvegicus [5]): 150 ng min-1 rat-1
 | CC[C@H](C)[C@H](NC(=O)[C@H](Cc1ccc(O)cc1)NC(=O)[C@@H](NC(=O)[C@H](CCCNC(=N)N)NC(=O)CNC)C(C)C)C(=O)N[C@@H](Cc1c[nH]cn1)C(=O)N1CCC[C@H]1C(=O)N[C@H](Cc1ccc(Cl)cc1)C(=O)O | 25 ng min-1 rat-1 | 
 | CC[C@H](C)[C@H](NC(=O)[C@H](Cc1ccc(O)cc1)NC(=O)[C@@H](NC(=O)[C@H](CCCNC(=N)N)NC(=O)C[C@@H](N)C(=O)O)C(C)C)C(=O)N[C@@H](Cc1c[nH]cn1)C(=O)N1CCC[C@H]1C(=O)N[C@@H](CC(C)C)C(=O)O | 15 ng min-1 rat-1 | 
 | CC[C@H](C)[C@H](NC(=O)[C@H](Cc1ccc(O)cc1)NC(=O)[C@@H](NC(=O)[C@H](CCCNC(=N)N)NC(=O)CNC)C(C)C)C(=O)N[C@@H](Cc1c[nH]cn1)C(=O)N1CCC[C@H]1C(=O)N[C@](C)(Cc1ccccc1)C(=O)O | 10 ng min-1 rat-1 | 
-0% | CC[C@H](C)[C@H](NC(=O)[C@H](Cc1ccc(O)cc1)NC(=O)[C@@H](NC(=O)[C@H](CCCN=C(N)N)NC(=O)CNC)C(C)C)C(=O)N[C@H](Cc1c[nH]cn1)C(=O)N1CCC[C@H]1C(=O)N[C@H](Cc1ccccc1)C(=O)O | 0 ng min-1 rat-1 | Biological activity (Rattus norvegicus [9]): 0%
-0% | CC[C@H](C)[C@H](NC(=O)[C@H](Cc1ccc(O)cc1)NC(=O)[C@@H](NC(=O)[C@H](CCCN=C(N)N)NC(=O)CNC)C(C)C)C(=O)N[C@@H](Cc1c[nH]cn1)C(=O)N1CCC[C@H]1C(=O)N[C@@H](C(=O)O)c1ccccc1 | 3.5 ng min-1 rat-1 | 
 | CC[C@H](C)[C@H](NC(=O)C(C)NC(=O)[C@H](Cc1c[nH]cn1)NC(=O)[C@H](NC(=O)[C@@H](Cc1ccc(O)cc1)NC(=O)[C@@H](NC(=O)[C@H](CCCNC(=N)N)NC(=O)[C@@H](N)CC(=O)O)C(C)C)C(C)C)C(=O)O (stereo in doubt) | 0 ng min-1 rat-1 | 
-0% | CC[C@H](C)[C@H](NC(=O)[C@@H]1CCCN1C(=O)[C@H](Cc1c[nH]cn1)NC(=O)[C@H](NC(=O)[C@H](Cc1ccc(O)cc1)NC(=O)[C@H](NC(=O)[C@H](CCCN=C(N)N)NC(=O)CNC)C(C)C)C(C)C)C(=O)O |  | ID50 (Rattus norvegicus [5]): >1000 ng min-1 rat-1; Biological activity (Rattus norvegicus [9]): 0%
 | CC[C@H](C)[C@H](NC(=O)[C@H](Cc1ccc(O)cc1)NC(=O)[C@@H](NC(=O)[C@H](CCCNC(=N)N)NC(=O)CNC)C(C)C)C(=O)N[C@@H](Cc1c[nH]cn1)C(=O)N1CCC[C@H]1C(=O)N[C@H](Cc1ccc2ccccc2c1)C(=O)O | 25 ng min-1 rat-1 | 
-0% | CC[C@H](C)[C@H](NC(=O)[C@@H]1CCCN1C(=O)[C@H](Cc1c[nH]cn1)NC(=O)[C@@H](NC(=O)[C@H](Cc1ccc(O)cc1)NC(=O)[C@@H](NC(=O)[C@H](CCCN=C(N)N)NC(=O)CNC)C(C)C)[C@@H](C)CC)C(=O)O |  | ID50 (Rattus norvegicus [5]): 10 ng min-1 rat-1
 | CC[C@H](C)[C@H](NC(=O)[C@H](Cc1ccc(O)cc1)NC(=O)[C@@H](NC(=O)[C@H](CCCNC(=N)N)NC(=O)CNC)C(C)C)C(=O)N[C@@H](Cc1c[nH]cn1)C(=O)N1CCC[C@H]1C(=O)N[C@@H](C(=O)O)C(C)C | 50 ng min-1 rat-1 | Biological activity (Rattus norvegicus [6]): 10
 | CC[C@H](C)[C@H](NC(=O)[C@H](Cc1ccc(O)cc1)NC(=O)[C@@H](NC(=O)[C@H](CCCN=C(N)N)NC(=O)CNC)C(C)C)C(=O)N[C@@H](Cc1c[nH]cn1)C(=O)N1CCC[C@H]1C(=O)N[C@H](C(=O)O)c1ccccc1 |  | Biological activity (Oryctolagus cuniculus [2]): Partial agonist; Biological activity (Rattus norvegicus [10]): Partial agonist
 | CC[C@H](C)[C@H](NC(=O)[C@H](Cc1ccc(O)cc1)NC(=O)[C@@H](NC(=O)[C@@H](CCCN=C(N)N)NC(=O)[C@@H](N)CC(=O)O)C(C)C)C(=O)NC(Cc1c[nH]cn1)C(=O)N1CCC[C@@H]1C(=O)N[C@@H](C(=O)O)[C@@H](C)CC (stereo in doubt) |  | Biological activity (Rattus norvegicus [9]): 0.014%
-0% | CC[C@H](C)[C@H](NC(=O)[C@H](Cc1ccccc1)NC(=O)[C@@H](NC(=O)[C@H](CCCN=C(N)N)NC(=O)CNC)C(C)C)C(=O)N[C@@H](Cc1c[nH]cn1)C(=O)N1CCC[C@H]1C(=O)N[C@@H](Cc1ccc(O)cc1)C(=O)O | 50 ng min-1 rat-1 | 
 | CC(C)[C@H](NC(=O)[C@H](CCCN=C(N)N)NC(=O)[C@@H](N)CC(N)=O)C(=O)N[C@@H](Cc1ccc(O)cc1)C(=O)N[C@H](C(=O)N[C@@H](Cc1c[nH]cn1)C(=O)N1CCC[C@H]1C(=O)N[C@@H](Cc1ccccc1)C(N)=O)C(C)C (H-NRVYVHPF-NH2) |  | Biological activity (Rattus norvegicus [9]): 3%
-0% | CC[C@H](C)[C@H](NC(=O)[C@H](Cc1ccc(O)cc1)NC(=O)[C@@H](NC(=O)[C@H](CCCN=C(N)N)NC(=O)CNC)C(C)C)C(=O)N[C@@H](Cc1c[nH]cn1)C(=O)N1CCC[C@H]1C(=O)N[C@H](Cc1ccc(O)cc1)C(=O)O | 20 ng min-1 rat-1 | 
